ChEMBL document CHEMBL1145439, “Fluorine-18-labeled benzamide analogues for imaging the sigma2 receptor status of solid tumors with positron emission tomography” (J Med Chem, 2007)

Tests used:
[1] = Tumor to muscle ratio of the drug in mouse EMT6 tumor bearing BALB/c mouse at 10 to 20 uCi after 2 hrs; format: ADME, tissue-based, Muscle tissue
In short: (§1)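 Tumor-bearing female Balb/c mice (EMT-6 s.c. allograft, ~0.2 cm3) given 10-20 µCi 18F tracer in saline i.v. via tail vein; ≥4 per group; killed 120 min later. Tissues weighed and gamma-counted; ratio = tumor %ID/g divided by that organ's %ID/g.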

[2] = Tumor to fat ratio of the drug in mouse EMT6 tumor bearing BALB/c mouse at 10 to 20 uCi after 2 hrs; format: ADME; in short: as §1
[3] = system: Blood; test: Biodistribution in blood of mouse EMT6 tumor bearing BALB/c mouse at 10 to 20 uCi after 5 mins; format: ADME, organism-based; settings: in vivo
In short: (§2)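 EMT-6 cells (5×10^5 in 100 µL PBS) implanted s.c. in scapular region of female Balb/c mice (~2 months, 17-22 g); studied 7-10 days later at ~0.2 cm3 tumor. 18F tracer 10-20 µCi in 100-150 µL saline via tail vein; ≥4 mice per time point; tissue removed at sacrifice, weighed, gamma-counted; %ID/g calculated.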

[4] = system: Blood; test: Biodistribution in blood of mouse EMT6 tumor bearing BALB/c mouse at 10 to 20 uCi after 30 mins; format: ADME, organism-based; settings: in vivo, 0.5 h; in short: as §2
[5] = system: Blood; test: Biodistribution in blood of mouse EMT6 tumor bearing BALB/c mouse at 10 to 20 uCi after 60 mins; format: ADME, organism-based; settings: in vivo, 1 h; in short: as §2
[6] = system: Blood; test: Biodistribution in blood of mouse EMT6 tumor bearing BALB/c mouse at 10 to 20 uCi after 120 mins; format: ADME, organism-based; settings: in vivo, 2 h; in short: as §2
[7] = system: Lung; test: Biodistribution in lung of mouse EMT6 tumor bearing BALB/c mouse at 10 to 20 uCi after 5 mins; format: ADME, organism-based; settings: in vivo; in short: as §2
[8] = system: Lung; test: Biodistribution in lung of mouse EMT6 tumor bearing BALB/c mouse at 10 to 20 uCi after 30 mins; format: ADME, organism-based; settings: in vivo, 0.5 h; in short: as §2
[9] = system: Lung; test: Biodistribution in lung of mouse EMT6 tumor bearing BALB/c mouse at 10 to 20 uCi after 60 mins; format: ADME, organism-based; settings: in vivo, 1 h; in short: as §2
[10] = system: Lung; test: Biodistribution in lung of mouse EMT6 tumor bearing BALB/c mouse at 10 to 20 uCi after 120 mins; format: ADME, organism-based; settings: in vivo, 2 h; in short: as §2
[11] = system: Liver; test: Biodistribution in liver of mouse EMT6 tumor bearing BALB/c mouse at 10 to 20 uCi after 5 mins; format: ADME, organism-based; settings: in vivo; in short: as §2
[12] = system: Liver; test: Biodistribution in liver of mouse EMT6 tumor bearing BALB/c mouse at 10 to 20 uCi after 30 mins; format: ADME, organism-based; settings: in vivo, 0.5 h; in short: as §2
[13] = system: Liver; test: Biodistribution in liver of mouse EMT6 tumor bearing BALB/c mouse at 10 to 20 uCi after 60 mins; format: ADME, organism-based; settings: in vivo, 1 h; in short: as §2
[14] = system: Liver; test: Biodistribution in liver of mouse EMT6 tumor bearing BALB/c mouse at 10 to 20 uCi after 120 mins; format: ADME, organism-based; settings: in vivo, 2 h; in short: as §2
[15] = system: Kidney; test: Biodistribution in kidney of mouse EMT6 tumor bearing BALB/c mouse at 10 to 20 uCi after 5 mins; format: ADME, organism-based; settings: in vivo; in short: as §2
[16] = system: Kidney; test: Biodistribution in kidney of mouse EMT6 tumor bearing BALB/c mouse at 10 to 20 uCi after 30 mins; format: ADME, organism-based; settings: in vivo, 0.5 h; in short: as §2
[17] = system: Kidney; test: Biodistribution in kidney of mouse EMT6 tumor bearing BALB/c mouse at 10 to 20 uCi after 60 mins; format: ADME, organism-based; settings: in vivo, 1 h; in short: as §2
[18] = system: Kidney; test: Biodistribution in kidney of mouse EMT6 tumor bearing BALB/c mouse at 10 to 20 uCi after 120 mins; format: ADME, organism-based; settings: in vivo, 2 h; in short: as §2
[19] = system: Muscle tissue; test: Biodistribution in muscle of EMT6 tumor bearing BALB/c mouse at 10 to 20 uCi after 5 mins; format: ADME, organism-based; settings: in vivo; in short: as §2
[20] = system: Muscle tissue; test: Biodistribution in muscle of mouse EMT6 tumor bearing BALB/c mouse at 10 to 20 uCi after 30 mins; format: ADME, organism-based; settings: in vivo, 0.5 h; in short: as §2
[21] = system: Muscle tissue; test: Biodistribution in muscle of mouse EMT6 tumor bearing BALB/c mouse at 10 to 20 uCi after 60 mins; format: ADME, organism-based; settings: in vivo, 1 h; in short: as §2
[22] = system: Muscle tissue; test: Biodistribution in muscle of mouse EMT6 tumor bearing BALB/c mouse at 10 to 20 uCi after 120 mins; format: ADME, organism-based; settings: in vivo, 2 h; in short: as §2
[23] = system: Adipose tissue; test: Biodistribution in fat of mouse EMT6 tumor bearing BALB/c mouse at 10 to 20 uCi after 5 mins; format: ADME, organism-based; settings: in vivo; in short: as §2
[24] = system: Adipose tissue; test: Biodistribution in fat of mouse EMT6 tumor bearing BALB/c mouse at 10 to 20 uCi after 30 mins; format: ADME, organism-based; settings: in vivo, 0.5 h; in short: as §2
[25] = system: Adipose tissue; test: Biodistribution in fat of mouse EMT6 tumor bearing BALB/c mouse at 10 to 20 uCi after 60 mins; format: ADME, organism-based; settings: in vivo, 1 h; in short: as §2
[26] = system: Adipose tissue; test: Biodistribution in fat of mouse EMT6 tumor bearing BALB/c mouse at 10 to 20 uCi after 120 mins; format: ADME, organism-based; settings: in vivo, 2 h; in short: as §2
[27] = system: Heart; test: Biodistribution in heart of mouse EMT6 tumor bearing BALB/c mouse at 10 to 20 uCi after 5 mins; format: ADME, organism-based; settings: in vivo; in short: as §2
[28] = system: Heart; test: Biodistribution in heart of mouse EMT6 tumor bearing BALB/c mouse at 10 to 20 uCi after 30 mins; format: ADME, organism-based; settings: in vivo, 0.5 h; in short: as §2
[29] = system: Heart; test: Biodistribution in heart of mouse EMT6 tumor bearing BALB/c mouse at 10 to 20 uCi after 60 mins; format: ADME, organism-based; settings: in vivo, 1 h; in short: as §2
[30] = system: Heart; test: Biodistribution in heart of EMT6 tumor bearing BALB/c mouse at 10 to 20 uCi after 120 mins; format: ADME, organism-based; settings: in vivo, 2 h; in short: as §2
[31] = system: Brain; test: Biodistribution in brain of EMT6 tumor bearing BALB/c mouse at 10 to 20 uCi after 5 mins; format: ADME, organism-based; settings: in vivo; in short: as §2
[32] = system: Brain; test: Biodistribution in brain of EMT6 tumor bearing BALB/c mouse at 10 to 20 uCi after 30 mins; format: ADME, organism-based; settings: in vivo, 0.5 h; in short: as §2
[33] = system: Brain; test: Biodistribution in brain of EMT6 tumor bearing BALB/c mouse at 10 to 20 uCi after 60 mins; format: ADME, organism-based; settings: in vivo, 1 h; in short: as §2
[34] = system: Brain; test: Biodistribution in brain of mouse EMT6 tumor bearing BALB/c mouse at 10 to 20 uCi after 120 mins; format: ADME, organism-based; settings: in vivo, 2 h; in short: as §2
[35] = system: Bone; test: Biodistribution in bone of mouse EMT6 tumor bearing BALB/c mouse at 10 to 20 uCi after 5 mins; format: ADME, organism-based, Bone element; settings: in vivo; in short: as §2
[36] = system: Bone; test: Biodistribution in bone of mouse EMT6 tumor bearing BALB/c mouse at 10 to 20 uCi after 30 mins; format: ADME, organism-based, Bone element; settings: in vivo, 0.5 h; in short: as §2
[37] = system: Bone; test: Biodistribution in bone of mouse EMT6 tumor bearing BALB/c mouse at 10 to 20 uCi after 60 mins; format: ADME, organism-based, Bone element; settings: in vivo, 1 h; in short: as §2
[38] = system: Bone; test: Biodistribution in bone of mouse EMT6 tumor bearing BALB/c mouse at 10 to 20 uCi after 120 mins; format: ADME, organism-based, Bone element; settings: in vivo, 2 h; in short: as §2
[39] = system: EMT6; test: Biodistribution in tumor of mouse EMT6 tumor bearing BALB/c mouse at 10 to 20 uCi after 5 mins; format: ADME, organism-based; settings: emt6, 5 min; in short: as §2
[40] = system: EMT6; test: Biodistribution in tumor of EMT6 tumor bearing BALB/c mouse 10 to 20 uCi after 30 mins; format: ADME, organism-based; settings: emt6, 0.5 h; in short: as §2
[41] = system: EMT6; test: Biodistribution in tumor of mouse EMT6 tumor bearing BALB/c mouse at 10 to 20 uCi after 60 mins; format: ADME, organism-based; settings: emt6, 1 h; in short: as §2
[42] = system: EMT6; test: Biodistribution in tumor of mouse EMT6 tumor bearing BALB/c mouse at 10 to 20 uCi after 120 mins; format: ADME, organism-based; settings: emt6, 2 h; in short: as §2
[43] = Decrease in tumor to muscle ratio of the drug in mouse EMT6 tumor bearing BALB/c mouse after 1 hr in presence of YUN-143; format: ADME; parameters: scale not given: the % may be the effect or the level left
In short: (§3)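 Blocking: 18F tracer coinjected i.v. with 1 mg/kg cold YUN-143 (σ1/σ2 ligand) into EMT-6 tumor-bearing female Balb/c mice; sacrificed at 60 min; tumor/muscle and tumor/fat ratios from %ID/g of gamma-counted tissues.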

[44] = Decrease in tumor to fat ratio of the drug in mouse EMT6 tumor bearing BALB/c mouse after 1 hr in presence of YUN-143; format: ADME; parameters: scale not given: the % may be the effect or the level left; in short: as §3

Ratio [1]: 8 | Ratio [2]: 7 | Drug uptake [3]: 1.82 % ID/g | Drug uptake [4]: 1.23 % ID/g | Drug uptake [5]: 0.65 % ID/g | Drug uptake [6]: 0.28 % ID/g | Drug uptake [7]: 18.47 % ID/g | Drug uptake [8]: 3.75 % ID/g | Drug uptake [9]: 1.51 % ID/g | Drug uptake [10]: 0.74 % ID/g | Drug uptake [11]: 15.21 % ID/g | Drug uptake [12]: 10.73 % ID/g | Drug uptake [13]: 5.57 % ID/g | Drug uptake [14]: 2.61 % ID/g | Drug uptake [15]: 19.98 % ID/g | Drug uptake [16]: 7.73 % ID/g | Drug uptake [17]: 3.5 % ID/g | Drug uptake [18]: 1.34 % ID/g | Drug uptake [19]: 2.5 % ID/g | Drug uptake [20]: 0.73 % ID/g | Drug uptake [21]: 0.4 % ID/g | Drug uptake [22]: 0.15 % ID/g | Drug uptake [23]: 4.13 % ID/g | Drug uptake [24]: 1.36 % ID/g | Drug uptake [25]: 0.47 % ID/g | Drug uptake [26]: 0.17 % ID/g | Drug uptake [27]: 5.6 % ID/g | Drug uptake [28]: 1.54 % ID/g | Drug uptake [29]: 0.69 % ID/g | Drug uptake [30]: 0.39 % ID/g | Drug uptake [31]: 0.71 % ID/g | Drug uptake [32]: 0.27 % ID/g | Drug uptake [33]: 0.14 % ID/g | Drug uptake [34]: 0.08 % ID/g | Drug uptake [35]: 2.23 % ID/g | Drug uptake [36]: 2.01 % ID/g | Drug uptake [37]: 0.93 % ID/g | Drug uptake [38]: 0.59 % ID/g | Drug uptake [39]: 3.05 % ID/g | Drug uptake [40]: 3.11 % ID/g | Drug uptake [41]: 2.15 % ID/g | Drug uptake [42]: 1.15 % ID/g | Activity [43]: 50% | Activity [44]: 50%
SMILES: COc1cc2c(cc1OC)CN(CCCCNC(=O)c1cc(I)cc(OC)c1OCC[18F])CC2
